The source made the active and inactive calls. The rule behind the calls is not given here.
Tests used:
[1] = target: Tyrosine-protein kinase SYK (Homo sapiens) (UniProt P43405); assay: Inhibition of SYK (unknown origin) transfected in mouse Ba/F3 cells at 1 uM after 24 hrs; format: cell-based; conditions: BaF3
[2] = target: T1, Tyrosine-protein kinase Mer (Homo sapiens) (UniProt Q12866); assay: Inhibition of MERTK (unknown origin) transfected in mouse Ba/F3 cells at 1 uM after 24 hrs; format: cell-based; conditions: BaF3
T1 sequence (whole entry): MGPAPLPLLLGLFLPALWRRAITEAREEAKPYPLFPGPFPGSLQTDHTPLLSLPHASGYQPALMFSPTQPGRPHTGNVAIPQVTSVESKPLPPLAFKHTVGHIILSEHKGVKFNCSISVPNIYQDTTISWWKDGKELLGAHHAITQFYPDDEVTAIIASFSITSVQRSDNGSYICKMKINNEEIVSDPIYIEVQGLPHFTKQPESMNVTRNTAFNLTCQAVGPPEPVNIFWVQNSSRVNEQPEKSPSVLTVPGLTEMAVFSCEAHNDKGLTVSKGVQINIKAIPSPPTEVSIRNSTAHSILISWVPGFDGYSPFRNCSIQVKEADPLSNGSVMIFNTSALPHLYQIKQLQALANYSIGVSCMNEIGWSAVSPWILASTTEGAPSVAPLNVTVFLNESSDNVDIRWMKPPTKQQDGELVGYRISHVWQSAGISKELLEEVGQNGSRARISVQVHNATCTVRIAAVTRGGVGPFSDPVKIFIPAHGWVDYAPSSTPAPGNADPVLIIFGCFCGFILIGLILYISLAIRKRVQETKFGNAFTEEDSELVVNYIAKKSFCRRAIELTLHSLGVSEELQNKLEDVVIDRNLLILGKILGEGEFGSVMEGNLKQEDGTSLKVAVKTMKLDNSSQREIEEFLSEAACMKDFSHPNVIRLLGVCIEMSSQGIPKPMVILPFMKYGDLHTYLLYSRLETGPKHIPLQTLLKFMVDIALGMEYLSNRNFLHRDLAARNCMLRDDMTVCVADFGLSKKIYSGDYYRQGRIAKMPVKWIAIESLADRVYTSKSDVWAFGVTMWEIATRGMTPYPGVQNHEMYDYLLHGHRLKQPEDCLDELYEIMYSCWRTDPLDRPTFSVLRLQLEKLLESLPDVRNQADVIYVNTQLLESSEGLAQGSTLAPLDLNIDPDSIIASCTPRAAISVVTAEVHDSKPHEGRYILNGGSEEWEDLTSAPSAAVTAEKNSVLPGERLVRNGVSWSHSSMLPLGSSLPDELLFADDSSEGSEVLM

[3] = target: T2, Ephrin type-A receptor 8 (Homo sapiens) (UniProt P29322); assay: Inhibition of EPHA8 (unknown origin) transfected in mouse Ba/F3 cells at 1 uM after 24 hrs; format: cell-based; conditions: BaF3
T2 sequence (whole entry): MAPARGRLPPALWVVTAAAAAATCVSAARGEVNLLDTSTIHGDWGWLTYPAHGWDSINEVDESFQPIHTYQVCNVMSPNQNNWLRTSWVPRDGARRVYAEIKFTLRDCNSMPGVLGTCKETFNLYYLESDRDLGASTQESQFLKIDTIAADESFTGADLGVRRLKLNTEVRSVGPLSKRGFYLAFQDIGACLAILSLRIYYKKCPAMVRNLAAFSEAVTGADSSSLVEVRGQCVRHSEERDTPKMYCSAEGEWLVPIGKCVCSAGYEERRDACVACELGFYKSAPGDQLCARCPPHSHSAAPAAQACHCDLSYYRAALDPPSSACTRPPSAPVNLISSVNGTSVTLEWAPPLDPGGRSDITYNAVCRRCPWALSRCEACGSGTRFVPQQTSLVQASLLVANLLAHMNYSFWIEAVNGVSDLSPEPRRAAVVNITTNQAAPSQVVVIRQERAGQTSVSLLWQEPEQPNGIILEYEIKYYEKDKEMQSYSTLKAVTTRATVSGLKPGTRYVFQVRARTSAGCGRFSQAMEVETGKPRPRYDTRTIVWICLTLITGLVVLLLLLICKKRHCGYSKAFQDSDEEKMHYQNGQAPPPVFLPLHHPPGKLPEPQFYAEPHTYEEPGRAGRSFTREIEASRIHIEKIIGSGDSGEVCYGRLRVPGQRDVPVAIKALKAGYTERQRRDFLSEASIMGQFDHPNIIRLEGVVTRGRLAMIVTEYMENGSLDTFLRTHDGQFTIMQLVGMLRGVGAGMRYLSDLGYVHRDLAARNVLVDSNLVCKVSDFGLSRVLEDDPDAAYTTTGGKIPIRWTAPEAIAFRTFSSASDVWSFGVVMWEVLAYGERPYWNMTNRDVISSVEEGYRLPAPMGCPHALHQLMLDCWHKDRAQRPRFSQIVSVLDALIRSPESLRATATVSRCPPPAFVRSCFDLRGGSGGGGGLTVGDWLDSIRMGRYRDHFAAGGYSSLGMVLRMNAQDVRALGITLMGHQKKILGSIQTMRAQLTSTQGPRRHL
In short: (§1)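 Kinase specificity panel: each Ba/F3 line transformed with one of 24 tyrosine kinases depends on that kinase to grow. Cells were given compound at 1 or 5 µM for 24 h, with DMSO as comparator. Percentage growth was read by ATP-lite luminescence and reported as mean ± SEM.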

[4] = target: Ephrin type-A receptor 7 (Homo sapiens) (UniProt Q15375); assay: Inhibition of EPHA7 (unknown origin) transfected in mouse Ba/F3 cells at 1 uM after 24 hrs; format: cell-based; conditions: BaF3; in short: as §1
Chain of Ephrin type-A receptor 7 (Homo sapiens) (Q15375 28-998 limits assumed): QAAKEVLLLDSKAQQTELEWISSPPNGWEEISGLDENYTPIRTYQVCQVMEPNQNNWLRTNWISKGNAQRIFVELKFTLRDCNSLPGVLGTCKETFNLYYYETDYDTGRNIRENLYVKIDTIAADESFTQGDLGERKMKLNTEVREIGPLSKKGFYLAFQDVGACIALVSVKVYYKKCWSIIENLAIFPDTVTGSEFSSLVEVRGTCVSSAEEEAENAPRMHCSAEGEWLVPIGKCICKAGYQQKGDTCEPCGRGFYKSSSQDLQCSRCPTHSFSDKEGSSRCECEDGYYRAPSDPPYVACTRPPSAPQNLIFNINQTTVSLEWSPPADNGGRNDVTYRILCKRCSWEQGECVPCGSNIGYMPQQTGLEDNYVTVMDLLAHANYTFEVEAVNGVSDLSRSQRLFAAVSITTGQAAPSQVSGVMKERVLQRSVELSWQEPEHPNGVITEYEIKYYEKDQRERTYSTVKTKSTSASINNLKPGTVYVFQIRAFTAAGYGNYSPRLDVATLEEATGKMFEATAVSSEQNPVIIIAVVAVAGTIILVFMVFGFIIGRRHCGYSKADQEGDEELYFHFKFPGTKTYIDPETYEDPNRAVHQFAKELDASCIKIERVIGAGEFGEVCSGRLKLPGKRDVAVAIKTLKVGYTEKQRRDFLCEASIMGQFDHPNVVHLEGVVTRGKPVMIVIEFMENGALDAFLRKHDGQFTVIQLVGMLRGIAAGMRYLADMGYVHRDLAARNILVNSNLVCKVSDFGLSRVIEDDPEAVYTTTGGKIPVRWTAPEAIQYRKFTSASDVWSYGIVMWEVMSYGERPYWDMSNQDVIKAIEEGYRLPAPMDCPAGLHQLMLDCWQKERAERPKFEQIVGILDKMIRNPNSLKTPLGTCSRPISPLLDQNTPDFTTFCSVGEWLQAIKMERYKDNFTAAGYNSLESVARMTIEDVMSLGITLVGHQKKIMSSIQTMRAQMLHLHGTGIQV

KG-1 = assay: Cytotoxicity against human KG1 cells after 72 hrs by plate reader analysis; format: functional, cell-based; conditions: KG-1, 72 h
EOL1 = assay: Cytotoxicity against human EOL-1 cells after 72 hrs by plate reader analysis; format: functional, cell-based; conditions: EOL1, 72 h
MOLM-13 = assay: Cytotoxicity against human MOLM13 cells after 72 hrs by plate reader analysis; format: functional, cell-based; conditions: MOLM-13, 72 h

Row | SMILES | inhibition [1] | inhibition [2] | inhibition [3] | inhibition [4] | EC50 (KG-1) | EC50 (EOL1) | EC50 (MOLM-13)
1 | COc1ccc(C(=O)Nc2cc(-c3ccccc3)[nH]n2)cc1 | inactive | inactive | inactive | inactive | 15000 nM | 66 nM | 292 nM
2 | Fc1ccc(-c2n[nH]cc2-c2ccncc2)cc1Cl | – | – | – | – | 24000 nM | 382 nM | 258 nM
3 | Cc1ccc(-c2cc(NC(=O)c3ccc(F)cc3)[nH]n2)cc1 | inactive | inactive | inactive | inactive | 28000 nM | 502 nM | 612 nM
4 | Cc1cccc(C(=O)Nc2cc(-c3ccc(F)cc3)n[nH]2)c1 | inactive | inactive | inactive | inactive | 29000 nM | 202 nM | 630 nM
5 | Cc1ccc(-n2cnc3cc(Nc4nnc(C)c5ccccc45)ccc32)cc1 | – | – | – | – | 20000 nM | 889 nM | 332 nM
